Test results: ChEMBL document CHEMBL3352558, “β-Keto and β-hydroxyphosphonate analogs of biotin-5'-AMP are inhibitors of holocarboxylase synthetase” (Bioorg Med Chem Lett, 2014)
Calls of active or inactive are those of the source. No cut-off for these calls is given here.

What was measured:
[1] = molecular target: T1, Biotin--protein ligase (Homo sapiens) (UniProt P50747); experiment: Competitive inhibition of human recombinant HLCS using P67 as substrate by Western blotting analysis in presence of biotin
T1 sequence (whole entry): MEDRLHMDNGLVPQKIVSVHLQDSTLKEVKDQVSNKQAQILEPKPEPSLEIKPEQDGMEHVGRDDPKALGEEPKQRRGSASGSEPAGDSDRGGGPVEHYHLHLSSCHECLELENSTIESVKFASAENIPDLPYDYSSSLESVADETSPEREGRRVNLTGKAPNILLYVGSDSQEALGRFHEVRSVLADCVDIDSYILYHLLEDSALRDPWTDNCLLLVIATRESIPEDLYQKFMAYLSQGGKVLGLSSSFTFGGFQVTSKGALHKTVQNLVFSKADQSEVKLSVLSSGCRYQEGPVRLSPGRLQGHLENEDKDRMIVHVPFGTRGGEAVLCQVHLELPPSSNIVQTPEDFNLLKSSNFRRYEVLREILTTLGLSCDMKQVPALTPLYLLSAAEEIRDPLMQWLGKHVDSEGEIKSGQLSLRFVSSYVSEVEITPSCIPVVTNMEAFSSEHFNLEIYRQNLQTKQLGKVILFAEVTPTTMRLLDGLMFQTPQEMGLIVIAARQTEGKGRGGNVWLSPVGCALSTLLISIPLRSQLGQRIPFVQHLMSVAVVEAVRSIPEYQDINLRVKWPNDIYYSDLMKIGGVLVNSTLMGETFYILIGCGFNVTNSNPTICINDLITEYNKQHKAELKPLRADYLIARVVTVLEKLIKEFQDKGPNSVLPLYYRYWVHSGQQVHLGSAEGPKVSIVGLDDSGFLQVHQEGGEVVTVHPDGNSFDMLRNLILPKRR
Procedure, shortened: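 Recombinant HLCS (30 nM) with 2 µM p67 and the activity-assay cofactors; inhibitor fixed at 250 µM or absent, biotin varied 0-360 µM. Reactions stopped with Tricine loading dye and 95°C for 10 min. Biotinylated p67 detected by Western blot with anti-biotin and infrared imaging.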

Biotin--protein ligase = molecular target: T2, Biotin--protein ligase (Homo sapiens, UniProt P50747); experiment: (§1) Inhibition of human recombinant HLCS using P67 as substrate after 2 hrs relative to vehicle-treated control
T2 sequence (P50747 whole entry): T1 sequence (whole entry)

[2] = molecular target: T1, Biotin--protein ligase (Homo sapiens); experiment: Inhibition of human recombinant HLCS using P67 as substrate at 500 uM after 2 hrs relative to vehicle-treated control
[3] = Selectivity for Staphylococcus aureus biotin protein ligase over human HLCS
[4] = molecular target: T1, Biotin--protein ligase (Homo sapiens); experiment: as §1
[5] = Binding affinity to Staphylococcus aureus biotin protein ligase

## Nc1ncnc2c1ncn2[C@@H]1O[C@H](COP(=O)(O)CC(O)CCCC[C@@H]2SC[C@@H]3NC(=O)N[C@@H]32)[C@@H](O)[C@H]1O (stereo partly drawn)
[1]
  inhibition: Active
Biotin--protein ligase
  IC50: 204 µM
  Ki: 10.4 µM
[2]
  inhibition: 67.7%

## Nc1ncnc2c1ncn2[C@@H]1O[C@H](Cn2cc(CCCC[C@@H]3SC[C@@H]4NC(=O)N[C@@H]43)nn2)[C@@H](O)[C@H]1O
[3]
  Selectivity ratio: > 1100

## Nc1ncnc2c1ncn2[C@@H]1O[C@H](COP(=O)(O)CC(=O)CCCC[C@@H]2SC[C@@H]3NC(=O)N[C@@H]32)[C@@H](O)[C@H]1O
[1]
  inhibition: Active
[4]
  inhibition: Dose-dependent effect
Biotin--protein ligase
  IC50: 39.7 µM
  Ki: 2 µM
[2]
  inhibition: 81.3%

## Nc1ncnc2c1ncn2[C@@H]1O[C@H](COP(=O)(O)OCCCCC[C@@H]2SC[C@@H]3NC(=O)N[C@@H]32)[C@@H](O)[C@H]1O
[5]
  Ki: 0.03 µM
[2]
  inhibition: 98%

## COP(=O)(O)CC(=O)CCCC[C@@H]1SC[C@@H]2NC(=O)N[C@@H]21
[1]
  inhibition: inactive
